The source of these data is ChEMBL document CHEMBL1944511, “Bakuchiol derivatives as novel and potent cytotoxic agents: a report” (Eur J Med Chem, 2012).

Type in all cases: functional
For one assay, the system named is OVCAR-5. The assay is described as follows: Growth inhibition of human OVCAR5 cells at 50 uM after 48 hrs by sulpharhodamine B assay. The conditions noted are these: OVCAR-5, 48 h, read-out: GI. A digest of the protocol: (§1)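 This is the SRB protein-stain assay on adherent cells in RPMI-1640/MEM with 10% FCS. Each compound in DMSO (vehicle <0.2%) was applied at a single fixed concentration for 48 h. Cells were fixed with TCA and stained with SRB, and the dye was solubilised in Tris and read at 570/620 nm. Percent growth inhibition is relative to vehicle-treated controls, reported as mean ± SD of three experiments run in triplicate.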

In another assay the test system is A549. The assay is described as follows: Growth inhibition of human A549 cells at 50 uM after 48 hrs by sulpharhodamine B assay. To be noted: A549, 48 h, read-out: GI. A digest of the protocol:
as §1

Another assay has as its system MCF7. Put plainly: Growth inhibition of human MCF7 cells at 50 uM after 48 hrs by sulpharhodamine B assay. The conditions noted are these: MCF7, 48 h, read-out: GI. A digest of the protocol: as §1
A further assay deals with THP-1. The assay is described as follows: Growth inhibition of human THP1 cells at 50 uM after 48 hrs by sulpharhodamine B assay. To be noted: THP-1, 48 h, read-out: GI. Summed up: (§2)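 Cells grown in RPMI-1640/MEM with 10% FCS, penicillin/streptomycin, 37 °C, 5% CO2. Seeded in 96-well plates, allowed to adhere overnight, then exposed 48 h to analogs in DMSO (vehicle <0.2% in controls). TCA-fixed, stained with 0.4% SRB in 1% acetic acid, dye solubilized in 10 mM Tris base, OD 570 nm (ref 620 nm). Mean ± SD of three experiments run in triplicate.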

A further assay relates to PC-3. The assay is described as follows: Growth inhibition of human PC3 cells at 50 uM after 48 hrs by sulpharhodamine B assay. The conditions noted are these: PC-3, 48 h, read-out: GI. A digest of the protocol:
as §2

For another assay, the system named is HeLa. Put plainly: Growth inhibition of human HeLa cells at 50 uM after 48 hrs by sulpharhodamine B assay. To be noted: read-out: GI. Summed up:
as §1

Another assay concerns IMR-32. The assay is described as follows: Growth inhibition of human IMR32 cells at 50 uM after 48 hrs by sulpharhodamine B assay. To be noted: IMR-32, 48 h, read-out: GI. A digest of the protocol:
as §1

Take `C=C[C@@](C)(/C=C/c1ccc(O)c([N+](=O)[O-])c1)CCC=C(C)C`: the inhibition of growth at 50 µM in the assay on OVCAR-5 was 55%; in the assay with A549, 52%; in the assay with MCF7, 49%; in the assay with THP-1, 55%; in the assay on PC-3 it was 52%; in the assay with HeLa it was 49%. In the assay on IMR-32, the inhibition of growth at 50 µM was 50%.
Regarding `C=C[C@@](C)(/C=C/c1ccc(OC(=O)CC)cc1)CCC=C(C)C`, the inhibition of growth at 50 µM with OVCAR-5 amounted to 52%; with A549, 42%; with MCF7, 23%; in the assay with THP-1 it was 60%; in the assay on PC-3, 54%; in the assay on HeLa it was 48%. For the same molecule, the inhibition of growth at 50 µM with IMR-32 was 63%.
Regarding `C=C[C@@](C)(/C=C/c1ccc(O)cc1)CC/C=C(/C)C=O`, the inhibition of growth at 50 µM in the assay on OVCAR-5 stood at 22%; with A549, 35%; with MCF7 it was 12%; in the assay with THP-1, 54%; in the assay with PC-3 it was 51%; in the assay with HeLa it was 40%. In addition, the inhibition of growth at 50 µM in the assay with IMR-32 was 53%.
Consider `CC[C@](C)(CCCC(C)C)CCc1ccc(O)c(I)c1`, for which the inhibition of growth at 50 µM was 11% with OVCAR-5; 12% in the assay with A549; 40% in the assay with MCF7; 58% with THP-1; 8% in the assay with PC-3; 43% in the assay on HeLa. The inhibition of growth at 50 µM in the assay on IMR-32 stood at 21%.
For `CCCOc1ccc(/C=C/[C@@](C)(/C=C/c2ccc(O)cc2)CCC=C(C)C)cc1Cl`, the inhibition of growth at 50 µM with OVCAR-5 came to 12%; with A549, 5%; in the assay on MCF7, 47%; in the assay with THP-1, 20%; in the assay with PC-3 it was 7%; in the assay on HeLa, 4%. Besides, the inhibition of growth at 50 µM in the assay on IMR-32 was 8%.
As to `CC[C@](C)(CCCC(C)C)CCc1cc(Br)c(O)c(Br)c1`, the inhibition of growth at 50 µM with OVCAR-5 is 8%; in the assay with A549, 40%; with MCF7, 42%; in the assay on THP-1, 51%; in the assay with PC-3, 50%; in the assay with HeLa, 42%. Also, in the assay with IMR-32, the inhibition of growth at 50 µM came to 21%.
In the case of `COc1ccc(/C=C/C(C)(/C=C/c2ccc(OC)cc2)CCC=C(C)C)cc1`, the inhibition of growth at 50 µM worked out at 25% in the assay on OVCAR-5; 15% in the assay on A549; 13% in the assay on MCF7; 62% in the assay on THP-1; 29% in the assay with PC-3; 11% with HeLa. For the same molecule, the inhibition of growth at 50 µM with IMR-32 is 27%.
Turning to `COc1ccc(/C=C/[C@@](C)(/C=C/c2ccc(O)cc2)CCC=C(C)C)cc1CO`, the inhibition of growth at 50 µM came to 38% with OVCAR-5; 41% in the assay with A549; 42% in the assay with MCF7; 58% in the assay on THP-1; 39% in the assay on PC-3; 36% with HeLa. For the same molecule, the inhibition of growth at 50 µM in the assay on IMR-32 came out at 34%.
Regarding `C=C[C@@](C)(/C=C/c1ccc(OC(=O)CCCC)cc1)CCC=C(C)C`, the inhibition of growth at 50 µM in the assay with OVCAR-5 was 3%; in the assay with A549, 38%; in the assay with MCF7 it was 25%; in the assay with THP-1 it was 15%; in the assay with PC-3 it was 42%; with HeLa, 23%. Also, the inhibition of growth at 50 µM with IMR-32 was 21%.
Consider `C=C[C@@](C)(/C=C/c1ccc(OC(=O)CCCCCCCCCCCCCCC)cc1)CCC=C(C)C`, for which the inhibition of growth at 50 µM in the assay on OVCAR-5 worked out at 64%; with A549, 61%; in the assay with MCF7, 24%; in the assay on THP-1, 62%; in the assay on PC-3, 62%; in the assay with HeLa, 51%. The inhibition of growth at 50 µM in the assay with IMR-32 came to 54%.
